Experimental data as given in ChEMBL document CHEMBL1157968, “Chemical and cytotoxic constituents from the leaves of Cinnamomum kotoense” (2006).

What was measured:
Assay type in all cases: functional
HeLa [1] = experiment: Cell cycle arrest in human HeLa cells pretreated with 10 uM Dexamethasone for 1 hr assessed as G2/M phase accumulation at 100 uM after 24 hrs by FACS
Procedure, shortened: (§1)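 HeLa cells pretreated for 1 h with the listed agent (10 mM GSH ethyl ester, 10 µM dexamethasone, 10 µM pifithrin, 100 µM Boc-Asp(OMe)-fmk or 5 µM cyclosporin A), then given 100 µM compound for 24 h. Cells fixed in PBS-MeOH, stained with PI/RNase and analysed by flow cytometry for DNA content. At least three experiments, one representative shown.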

HeLa [2] = experiment: Cell cycle arrest in human HeLa cells assessed as subG1 phase accumulation at 25 uM after 24 hrs by FACS
Procedure, shortened: (§2)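 HeLa cells seeded 5 × 10^5 per dish 48 h ahead in DMEM with 10% FCS, then exposed to compound for 24 h (DMSO 0.1% final). Adherent and floating cells pooled, fixed in PBS-MeOH (1:2) at 4 °C for at least 18 h, and stained with PI (50 µg/mL) plus RNase A for 30 min at room temperature. Flow cytometry at 488 nm excitation, doublets gated out; phase percentages taken from DNA histograms.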

HeLa [3] = experiment: Cell cycle arrest in human HeLa cells assessed as subG1 phase accumulation at 50 uM after 24 hrs by FACS; procedure, shortened: as §2
HeLa [4] = experiment: Cell cycle arrest in human HeLa cells assessed as S phase accumulation at 100 uM after 24 hrs by FACS; procedure, shortened: as §2
HeLa [5] = experiment: Induction of apoptosis in human HeLa cells assessed as increase in intracellular hydrogen peroxide level at 100 uM after 3 hrs by FACS relative to untreated control
Procedure, shortened: (§3)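 HeLa cells at 80% confluence were refed and exposed to 100 µM for 1, 3 or 24 h. They were loaded with 10 µM DCFH-DA for 30 min in the dark, trypsinized and resuspended in PBS. DCF fluorescence was measured by flow cytometry and expressed as fold versus untreated cells. At least three experiments.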

HeLa [6] = experiment: Induction of apoptosis in human HeLa cells assessed as increase in intracellular hydrogen peroxide level at 100 uM after 24 hrs by FACS relative to untreated control; procedure, shortened: as §3
HeLa [7] = experiment: Induction of apoptosis in human HeLa cells assessed as increase in intracellular peroxide level at 100 uM after 24 hrs by FACS relative to untreated control; procedure, shortened: as §3
HeLa [8] = experiment: Induction of apoptosis in human HeLa cells assessed as increase in intracellular nitric oxide level at 100 uM after 24 hrs by FACS relative to untreated control
Procedure, shortened: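 HeLa cells at 80% confluence were exposed to 100 µM for 1, 3 or 24 h and then stained with 1 µM DAF-2 for 10 min in the dark. After trypsinization, DAF-2 fluorescence was measured by flow cytometry and taken as fold versus untreated cells. At least three experiments.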

HeLa [9] = experiment: Induction of apoptosis in human HeLa cells assessed as number of cells with decreased mitochondrial membrane potential at 100 uM after 9 hrs by measuring rhodamine 123 fluorescence intensity; parameters: scale not given: the % may be the effect or the level left
Procedure, shortened: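 Cells in DMEM/10% FCS, medium renewed at 80% confluence, then 100 µM agent (0.1% DMSO final) for 1–24 h. Stained with 5 µM rhodamine 123 for 30 min in the dark, washed, trypsinized and resuspended in PBS; flow cytometry, percentage of cells with weak rhodamine 123 staining (reduced ΔΨm); at least three experiments, representative shown.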

HeLa [10] = experiment: Induction of apoptosis in human HeLa cells assessed as increase caspase 3/7 activities at 100 uM after 3 hrs by FACS relative to control
Procedure, shortened: (§4)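 After 3–24 h exposure at 100 µM, HeLa cells were trypsinized. 1 × 10^6 cells in DMEM were mixed 1:1 with Z-DEVD-R110 substrate reagent and incubated 1 h at 37 °C, then washed. Released R110 read per cell by flow cytometry (ex 488/em 520 nm) and expressed as fold over untreated cells. At least three runs.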

HeLa [11] = experiment: Induction of apoptosis in human HeLa cells assessed as increase caspase 3/7 activities at 100 uM after 24 hrs by FACS relative to control; procedure, shortened: as §4
HeLa [12] = experiment: Induction of apoptosis in human HeLa cells assessed as increase p53 expression at 100 uM after 12 hrs by FACS
Procedure, shortened: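 Cells at 60% confluence were exposed to 100 µM for 0–24 h. Floating and adherent cells were fixed in 1% paraformaldehyde (15 min, 4 °C) and permeabilized in 70% EtOH. They were stained with FITC-anti-p53 monoclonal antibody for 1 h at 37 °C, then with PI/RNase. Flow cytometry gave the percentage of p53-positive cells.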

HeLa [13] = experiment: Induction of apoptosis in human HeLa cells at 100 uM after 24 hrs by TUNEL assay
Procedure, shortened: (§5)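 HeLa in DMEM/10% FCS, untreated or pretreated 1 h with listed inhibitor, then 100 µM agent (0.1% DMSO final) for 24 h. Pooled cells fixed in 1% paraformaldehyde (30 min, 4 °C), 70% EtOH (30 min, −20 °C); strand breaks labelled with TdT/fluorescein-BrdUTP (1 h, 37 °C), PI/RNase counterstain; flow cytometry, % apoptotic cells; ≥3 experiments.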

HeLa [14] = experiment: Induction of apoptosis in human HeLa cells pretreated with 100 uM Boc-Asp(OMe)-fmk for 1 hr at 100 uM after 24 hrs by TUNEL assay; procedure, shortened: as §5
HeLa [15] = experiment: Induction of apoptosis in human HeLa cells pretreated with 10 uM Dexamethasone for 1 hr at 100 uM after 24 hrs by TUNEL assay; procedure, shortened: as §5
HeLa [16] = experiment: Cell cycle arrest in human HeLa cells pretreated with 10 mM glutathione ethyl ester for 1 hr assessed as subG1 phase accumulation at 100 uM after 24 hrs by FACS; procedure, shortened: as §1
HeLa [17] = experiment: Cell cycle arrest in human HeLa cells pretreated with 100 uM Boc-Asp(OMe)-fmk for 1 hr assessed as G1 phase accumulation at 100 uM after 24 hrs by FACS; procedure, shortened: as §1
HeLa [18] = experiment: Cell cycle arrest in human HeLa cells pretreated with 100 uM Boc-Asp(OMe)-fmk for 1 hr assessed as G2/M phase accumulation at 100 uM after 24 hrs by FACS; procedure, shortened: as §1
HeLa [19] = experiment: Cell cycle arrest in human HeLa cells pretreated with 5 uM cyclosporin A for 1 hr assessed as G1 phase accumulation at 100 uM after 24 hrs by FACS; procedure, shortened: as §1
HeLa [20] = experiment: Cell cycle arrest in human HeLa cells pretreated with 5 uM cyclosporin A for 1 hr assessed as G2/M phase accumulation at 100 uM after 24 hrs by FACS; procedure, shortened: as §1
HeLa [21] = experiment: Cell cycle arrest in human HeLa cells pretreated with 10 uM Dexamethasone for 1 hr assessed as S phase accumulation at 100 uM after 24 hrs by FACS; procedure, shortened: as §1
HeLa [22] = experiment: Cell cycle arrest in human HeLa cells pretreated with 10 uM pifithrin-alpha for 1 hr assessed as S phase accumulation at 100 uM after 24 hrs by FACS; procedure, shortened: as §1
HeLa [23] = experiment: Cell cycle arrest in human HeLa cells pretreated with 10 uM pifithrin-alpha for 1 hr assessed as G2/M phase accumulation at 100 uM after 24 hrs by FACS; procedure, shortened: as §1

SMILES: CCCCCCCCCCCCC/C=C(/C(=O)OC)[C@@H](O)C(C)=O [SECOKOTOMOLIDE A]
- Activity (HeLa [1]): 12.3%
- Activity (HeLa [2]): 47.7%
- Activity (HeLa [3]): 61.2%
- Activity (HeLa [4]): 28.7%
- fold change (FC) (HeLa [5]): 2.9
- fold change (FC) (HeLa [6]): 3.9
- fold change (FC) (HeLa [7]): 3.9
- fold change (FC) (HeLa [8]): 2.1
- Activity (HeLa [9]): 42.4%
- fold change (FC) (HeLa [10]): 3.5
- fold change (FC) (HeLa [11]): 1.7
- Activity (HeLa [12]): 2.3%
- Activity (HeLa [13]): 72.3%
- Activity (HeLa [14]): 39%
- Activity (HeLa [15]): 55.3%
- Activity (HeLa [16]): 11.3%
- Activity (HeLa [17]): 60.6%
- Activity (HeLa [18]): 25.7%
- Activity (HeLa [19]): 47.7%
- Activity (HeLa [20]): 38.2%
- Activity (HeLa [21]): 33.8%
- Activity (HeLa [22]): 48.5%
- Activity (HeLa [23]): 0%
